Measurements from ChEMBL document CHEMBL5724801, “EUbOPEN Chemogenomics Library - Multiplex” (2024).
Values joined by “and” are separate entries in the source; they are usually repeats but may differ in a detail not shown here. Equal values may be shown once.

Tested on: U2OS
Test: Multiplex assay against U2OS
Assay type: toxicity, cell-based
Conditions: human
In short: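 Per cents of healthy-nucleus cells form the tubulin, mitochondrial-mass and membrane-permeability phenotype values. Live cells were stained at seeding with Hoechst33342, BioTracker Green Microtubule Cytoskeleton Dye, MitoTracker Red and Annexin V Alexa Fluor 680. After compound addition they were imaged on a CQ1 microscope at 37°C and 5% CO2, and CellPathfinder machine-learning gating split them into Hoechst high-intensity objects or normal cells, normal cells into healthy, pyknosed or fragmented nuclei, and pyknosed cells into mitotic or apoptotic.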

[1] = 12 h, 1 µM, compound concentration 1 uM
[2] = 12 h, 10 µM, compound concentration 10 uM
[3] = 24 h, 1 µM, compound concentration 1 uM
[4] = 24 h, 10 µM, compound concentration 10 uM
[5] = 48 h, 1 µM, compound concentration 1 uM
[6] = 48 h, 10 µM, compound concentration 10 uM

## CC(C)(C)c1cc(C(C)(C)C)c(NC(=O)c2c[nH]c3ccccc3c2=O)cc1O [IVACAFTOR]
[1]
  Population Apoptotic (%): 36.36% and 31.58%
  Population Fragmented Nuclei (%): 1.43% and 1.95%
  Population Healthy Nuclei (%): 92.26% and 85.71%
  Population Hoechst High Intensity Objects (%): 0%
  Population Membrane Permeable-Phenotype (%): 0.62% and 0.76%
  Population Mitochondria Different-Phenotype (%): 0% and 7.58%
  Population Mitotic Cells (%): 63.64% and 68.42%
  Population Normal (%): 100%
  Population Pyknosed Nuclei (%): 6.3% and 12.34%
  Population Tubulin-Different-Phenotype (%): 0.62% and 0%
  Total Cell Count: 349 and 154
[2]
  Population Apoptotic (%): 44.16% and 30.95%
  Population Fragmented Nuclei (%): 2.96% and 8.38%
  Population Healthy Nuclei (%): 74.26% and 66.47%
  Population Hoechst High Intensity Objects (%): 0%
  Population Membrane Permeable-Phenotype (%): 3.59% and 13.51%
  Population Mitotic Cells (%): 55.84% and 69.05%
  Population Normal (%): 100%
  Population Pyknosed Nuclei (%): 22.78% and 25.15%
  Population Tubulin-Different-Phenotype (%): 10.76% and 1.8%
  Total Cell Count: 338 and 167
[3]
  Population Apoptotic (%): 22.95% and 40%
  Population Fragmented Nuclei (%): 1.83% and 3.23%
  Population Healthy Nuclei (%): 85.77% and 86.02%
  Population Hoechst High Intensity Objects (%): 0%
  Population Membrane Permeable-Phenotype (%): 0.24% and 1.88%
  Population Mitochondria Different-Phenotype (%): 0% and 6.88%
  Population Mitotic Cells (%): 77.05% and 60%
  Population Normal (%): 100%
  Population Pyknosed Nuclei (%): 12.4% and 10.75%
  Population Tubulin-Different-Phenotype (%): 0.71% and 0%
  Total Cell Count: 492 and 186
[4]
  Population Apoptotic (%): 51.81% and 29.41%
  Population Fragmented Nuclei (%): 3.33% and 6.94%
  Population Healthy Nuclei (%): 75.38% and 63.58%
  Population Hoechst High Intensity Objects (%): 0%
  Population Mitotic Cells (%): 48.19% and 70.59%
  Population Normal (%): 100%
  Population Pyknosed Nuclei (%): 21.28% and 29.48%
  Population Tubulin-Different-Phenotype (%): 8.84% and 7.27%
  Total Cell Count: 390 and 173
[5]
  Population Apoptotic (%): 47.3% and 42.86%
  Population Fragmented Nuclei (%): 2.51% and 4.1%
  Population Healthy Nuclei (%): 89.07% and 81.57%
  Population Hoechst High Intensity Objects (%): 0%
  Population Membrane Permeable-Phenotype (%): 0.13% and 0.84%
  Population Mitochondria Different-Phenotype (%): 0% and 5.86%
  Population Mitotic Cells (%): 52.7% and 57.14%
  Population Normal (%): 100%
  Population Pyknosed Nuclei (%): 8.43% and 14.33%
  Population Tubulin-Different-Phenotype (%): 0.64% and 1.67%
  Total Cell Count: 878 and 293
[6]
  Population Apoptotic (%): 55% and 62.65%
  Population Healthy Nuclei (%): 75.09% and 44.95%
  Population Hoechst High Intensity Objects (%): 0% and 0.5%
  Population Membrane Permeable-Phenotype (%): 2.72% and 10.11%
  Population Mitotic Cells (%): 45% and 37.35%
  Population Normal (%): 100% and 99.5%
  Population Pyknosed Nuclei (%): 22.3% and 41.92%
  Population Tubulin-Different-Phenotype (%): 11.88% and 16.85%
  Total Cell Count: 538 and 199

## C=CCN1C[C@H](C(=O)N(CCCN(C)C)C(=O)NCC)C[C@@H]2c3cccc4[nH]cc(c34)C[C@H]21 [CABERGOLINE]
[1]
  Population Apoptotic (%): 86% and 57%
  Population Fragmented Nuclei (%): 13% and 9%
  Population Healthy Nuclei (%): 72% and 84%
  Population Hoechst High Intensity Objects (%): 2% and 3%
  Population Membrane Permeable-Phenotype (%): 3% and 8%
  Population Mitochondria Different-Phenotype (%): 1% and 4%
  Population Normal (%): 97% and 96%
  Population Pyknosed Nuclei (%): 13% and 5%
  Population Tubulin-Different-Phenotype (%): 1% and 5%
  Total Cell Count: 228 and 129
[2]
  Population Apoptotic (%): 69% and 64%
  Population Fragmented Nuclei (%): 35% and 17%
  Population Healthy Nuclei (%): 52% and 70%
  Population Hoechst High Intensity Objects (%): 3% and 2%
  Population Membrane Permeable-Phenotype (%): 15% and 13%
  Population Mitochondria Different-Phenotype (%): 9% and 21%
  Population Mitotic Cells (%): 30% and 35%
  Population Normal (%): 96% and 97%
  Population Pyknosed Nuclei (%): 11% and 12%
  Population Tubulin-Different-Phenotype (%): 11% and 9%
  Total Cell Count: 228 and 143
[3]
  Population Apoptotic (%): 82% and 64%
  Population Fragmented Nuclei (%): 15% and 7%
  Population Healthy Nuclei (%): 74% and 83%
  Population Hoechst High Intensity Objects (%): 3% and 1%
  Population Membrane Permeable-Phenotype (%): 1% and 9%
  Population Mitochondria Different-Phenotype (%): 1% and 4%
  Population Mitotic Cells (%): 17% and 35%
  Population Normal (%): 96% and 98%
  Population Pyknosed Nuclei (%): 10% and 8%
  Population Tubulin-Different-Phenotype (%): 0% and 6%
  Total Cell Count: 295 and 162
[4]
  Population Apoptotic (%): 65% and 88%
  Population Fragmented Nuclei (%): 33% and 14%
  Population Healthy Nuclei (%): 54% and 75%
  Population Hoechst High Intensity Objects (%): 3% and 2%
  Population Membrane Permeable-Phenotype (%): 10% and 13%
  Population Mitochondria Different-Phenotype (%): 5% and 12%
  Population Normal (%): 96% and 97%
  Population Pyknosed Nuclei (%): 11% and 10%
  Population Tubulin-Different-Phenotype (%): 4% and 10%
  Total Cell Count: 228 and 165
[5]
  Population Apoptotic (%): 88% and 93%
  Population Fragmented Nuclei (%): 13%
  Population Healthy Nuclei (%): 77% and 73%
  Population Hoechst High Intensity Objects (%): 2% and 3%
  Population Membrane Permeable-Phenotype (%): 5% and 4%
  Population Mitochondria Different-Phenotype (%): 1% and 4%
  Population Mitotic Cells (%): 11% and 6%
  Population Normal (%): 97% and 96%
  Population Pyknosed Nuclei (%): 8% and 13%
  Population Tubulin-Different-Phenotype (%): 3%
  Total Cell Count: 405 and 221
[6]
  Population Apoptotic (%): 86% and 87%
  Population Fragmented Nuclei (%): 30% and 13%
  Population Healthy Nuclei (%): 57% and 66%
  Population Hoechst High Intensity Objects (%): 3% and 4%
  Population Membrane Permeable-Phenotype (%): 7% and 9%
  Population Mitochondria Different-Phenotype (%): 1% and 9%
  Population Mitotic Cells (%): 13% and 12%
  Population Normal (%): 96% and 95%
  Population Pyknosed Nuclei (%): 12% and 20%
  Population Tubulin-Different-Phenotype (%): 3% and 5%
  Total Cell Count: 303 and 206

## COc1cc(N2CCN(C)CC2)ccc1Nc1nccc(-c2cn(C)c3cnccc23)n1
[1]
  Population Apoptotic (%): 42.42% and 21.43%
  Population Fragmented Nuclei (%): 1.36% and 2.74%
  Population Healthy Nuclei (%): 89.7% and 78.08%
  Population Hoechst High Intensity Objects (%): 0.27% and 0%
  Population Membrane Permeable-Phenotype (%): 5.14% and 14.04%
  Population Mitotic Cells (%): 57.58% and 78.57%
  Population Normal (%): 99.73% and 100%
  Population Pyknosed Nuclei (%): 8.94% and 19.18%
  Population Tubulin-Different-Phenotype (%): 5.14% and 4.39%
  Total Cell Count: 370 and 146
[2]
  Population Apoptotic (%): 48.67% and 23.94%
  Population Fragmented Nuclei (%): 6.32% and 4.8%
  Population Healthy Nuclei (%): 61.21% and 38.4%
  Population Hoechst High Intensity Objects (%): 0%
  Population Membrane Permeable-Phenotype (%): 33.33% and 66.67%
  Population Mitotic Cells (%): 51.33% and 76.06%
  Population Normal (%): 100%
  Population Pyknosed Nuclei (%): 32.47% and 56.8%
  Population Tubulin-Different-Phenotype (%): 60.56% and 58.33%
  Total Cell Count: 348 and 125
[3]
  Population Apoptotic (%): 46.67% and 20.69%
  Population Fragmented Nuclei (%): 0.88% and 3.53%
  Population Healthy Nuclei (%): 89.18% and 79.41%
  Population Hoechst High Intensity Objects (%): 0%
  Population Membrane Permeable-Phenotype (%): 3.96% and 9.63%
  Population Mitotic Cells (%): 53.33% and 79.31%
  Population Normal (%): 100%
  Population Pyknosed Nuclei (%): 9.93% and 17.06%
  Population Tubulin-Different-Phenotype (%): 3.71% and 5.19%
  Total Cell Count: 453 and 170
[4]
  Population Apoptotic (%): 79.82% and 63.75%
  Population Fragmented Nuclei (%): 10.27% and 17.39%
  Population Healthy Nuclei (%): 55.29% and 24.64%
  Population Hoechst High Intensity Objects (%): 0%
  Population Membrane Permeable-Phenotype (%): 25.68% and 44.12%
  Population Mitotic Cells (%): 20.18% and 36.25%
  Population Normal (%): 100%
  Population Pyknosed Nuclei (%): 34.44% and 57.97%
  Population Tubulin-Different-Phenotype (%): 53.55% and 44.12%
  Total Cell Count: 331 and 138
[5]
  Population Apoptotic (%): 46.51% and 48.94%
  Population Fragmented Nuclei (%): 1.87% and 5.31%
  Population Healthy Nuclei (%): 87.42% and 75.51%
  Population Hoechst High Intensity Objects (%): 0%
  Population Membrane Permeable-Phenotype (%): 1.42% and 4.86%
  Population Mitotic Cells (%): 53.49% and 51.06%
  Population Normal (%): 100%
  Population Pyknosed Nuclei (%): 10.71% and 19.18%
  Population Tubulin-Different-Phenotype (%): 2.14% and 3.78%
[6]
  Population Apoptotic (%): 82.73% and 95.65%
  Population Fragmented Nuclei (%): 15.62% and 15.79%
  Population Hoechst High Intensity Objects (%): 0%
  Population Membrane Permeable-Phenotype (%): 15.15% and 25%
  Population Normal (%): 100%
  Population Pyknosed Nuclei (%): 30.14% and 69.17%
  Population Tubulin-Different-Phenotype (%): 53.54% and 40%
  Total Cell Count: 365 and 133
